Assay results from paper PMC8163102 (Angewandte Chemie (International ed. in English), 2020).

Columns and labels:
[1] = test system: 4T1 murine breast cancer lysates; assay: Cleavage of ACC peptide substrates in tumor lysate; type: biochemical, mouse; settings: E64 10 μM preincubation, 4T1 lysate, acidic pH; Fig. 1D
In short: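 ACC-reporter peptide substrates were added to 4T1 murine breast cancer lysate at acidic pH, with or without prior preincubation with the cysteine cathepsin inhibitor E64 (10 μM). Cleavage velocity was plotted as mean ± SD, n=3.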

immortalized macrophages = assay: Probe activation in cells by flow cytometry; type: cell-based; settings: E64d pretreatment; Fig. S4

Structure (SMILES)	Effect of preincubation with the inhibitor on cleavage of ACC substrates 1-3 [1]	Effect of inhibitor pretreatment on labelling of cells by probe 5 (immortalized macrophages)
CC(C)C[C@H](NC(=O)[C@H]1O[C@@H]1C(=O)O)C(=O)NCCCCN=C(N)N [E64]	fully abrogated cleavage	
CCOC(=O)[C@H]1O[C@@H]1C(=O)N[C@@H](CC(C)C)C(=O)NCCC(C)C [E64d]		strongly diminished labelling
